Data as given in ChEMBL document CHEMBL5316296, “Indole Derivatives as New Structural Class of Potent and Antiproliferative Inhibitors of Monocarboxylate Transporter 1 (MCT1; SLC16A1)” (J Med Chem, 2023).
Calls of active or inactive are those of the source. The calls are words filed in the database; no cut-off is given here.

Legend:
NIH3T3 = assay: Cytotoxicity against mouse NIH3T3 cells assessed as cell viability incubated for 72 hrs by MTT assay; assay type: toxicity, cell-based; settings: nih3t3, 72 h
In short: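 NIH/3T3 murine embryonic fibroblasts (5000/well) screened at 10 and 50 μM compound for 72 h at 37 °C, 5% CO2. MTT readout (1 h), DMSO-dissolved formazan read at 570 nm, 690 nm background. DMSO and culture medium define 0 and 100% viability; at least three independent experiments.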

[1] = target: T1, Monocarboxylate transporter 4 (Homo sapiens) (UniProt O15427); assay: Inhibition of MCT4 in human MDA-MB-231 cells assessed as inhibition of acidic lactate extrusion by measuring reduction in pH at 10 uM incubated for 12 hrs by BCECF-AM dye based fluorescence spectrophotometric analysis; assay type: cell-based
T1 sequence (whole entry): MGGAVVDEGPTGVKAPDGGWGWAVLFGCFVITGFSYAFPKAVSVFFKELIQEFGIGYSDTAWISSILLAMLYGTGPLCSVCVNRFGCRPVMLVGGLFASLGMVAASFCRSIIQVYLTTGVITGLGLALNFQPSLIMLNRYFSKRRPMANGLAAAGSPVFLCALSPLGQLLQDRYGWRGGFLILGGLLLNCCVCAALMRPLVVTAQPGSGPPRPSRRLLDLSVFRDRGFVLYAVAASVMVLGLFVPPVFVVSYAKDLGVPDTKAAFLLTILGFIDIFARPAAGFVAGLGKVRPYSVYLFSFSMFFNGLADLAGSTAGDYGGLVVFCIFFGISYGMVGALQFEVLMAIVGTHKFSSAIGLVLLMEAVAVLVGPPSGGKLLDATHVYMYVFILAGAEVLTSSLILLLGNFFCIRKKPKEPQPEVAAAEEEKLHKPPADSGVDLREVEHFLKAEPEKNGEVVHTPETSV
In short: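 MDA-MB-231 cells (50,000/well) plated overnight, then treated with 10 μM compound for 12 h at 37 °C. Loaded with BCECF-AM (5 μM, 1 h), washed twice. Intracellular pH from emission ratio against per-plate calibration (pH 4.5–7.5 buffers with 10 μM nigericin and 10 μM valinomycin, 30 min, room temperature).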

A549 = assay: Antiproliferative activity against human A549 cells expressing MCT1 assessed as effect on cell viability incubated for 72 hrs in the presence of glucose by MTT assay; assay type: functional, cell-based
In short: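 A-549 cells (5000/well) with compound over 72 h; glucose added every 12 h to give 25% or 50% of the original 4.5 g/L. Viability by MTT, absorbance 570 nm (690 nm background). DMSO and culture medium define 0 and 100%; at least three independent experiments.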

[2] = Induction of doxorubicin sensitization in human A549 cells expressing MCT1 assessed as doxorubicin GI50 at 50 nM incubated for 72 hrs by MTT assay; assay type: functional
In short: (§1)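 A-549 cells (~5000/well) given test compound at fixed 50, 100 or 500 nM plus doxorubicin dilution series 50 nM–50 μM. Incubated 72 h at 37 °C, 5% CO2, then MTT readout.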

[3] = Induction of doxorubicin sensitization in human A2780 ADR cells expressing ABCB1 assessed as doxorubicin at 2 uM incubated for 72 hrs by MTT assay; assay type: functional
In short: (§2)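 ABCB1-expressing A2780/ADR cells (grown in RPMI-1640 with 10% FBS) were exposed to a doxorubicin dilution series, with or without a fixed test-compound level of 1.0, 2.0, 3.5 or 5.0 μM. Viability was read by MTT, with DMSO as 0% and medium as 100%. GI50 values come from at least three independent experiments and are compared with doxorubicin alone on sensitive A2780 cells.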

[4] = Induction of doxorubicin sensitization in human A2780 ADR cells expressing ABCB1 assessed as doxorubicin at 3.5 uM incubated for 72 hrs by MTT assay; assay type: functional; in short: as §2
[5] = Induction of doxorubicin sensitization in human A549 cells expressing MCT1 assessed as doxorubicin GI50 at 100 nM incubated for 72 hrs by MTT assay; assay type: functional; in short: as §1
[6] = Induction of doxorubicin sensitization in human A2780 ADR cells expressing ABCB1 assessed as doxorubicin at 1 uM incubated for 72 hrs by MTT assay; assay type: functional; in short: as §2
[7] = Induction of doxorubicin sensitization in human A2780 ADR cells expressing ABCB1 assessed as doxorubicin at 5 uM incubated for 72 hrs by MTT assay; assay type: functional; in short: as §2
A2780 ADR = assay: Induction of doxorubicin sensitization in human A2780 ADR cells expressing ABCB1 assessed as left shift of the concentration-effect curve at 5 uM incubated for 72 hrs by MTT assay; assay type: functional, cell-based
In short: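 ABCB1-expressing A2780/ADR cells given test compound at 1.0, 2.0, 3.5 or 5.0 μM with a doxorubicin series; MTT viability readout. Shift of doxorubicin concentration-effect curve compared against parental A2780. DMSO and medium define 0 and 100%; at least three independent experiments.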

[8] = Growth inhibition of human A549 cells expressing MCT1 at 50 uM incubated for 72 hrs by MTT assay relative to control; assay type: toxicity, cell-based; settings: read-out: GI
[9] = Antiproliferative activity against human A2780 ADR cells expressing ABCB1 assessed as growth inhibition incubated for 72 hrs by MTT assay; assay type: functional

Row | Structure (SMILES) | Activity (NIH3T3) | inhibition [1] | further results
1 | COC(=O)/C(C#N)=C/c1cn(CC(=O)Nc2ccc(Br)cn2)c2ccccc12 | Non-Toxic | inactive | –
2 | COC(=O)/C(C#N)=C/c1cn(CC(=O)Nc2ccc(C)cn2)c2ccccc12 | Non-Toxic | inactive | Activity (A549): inactive; GI50 [2]: 38.6 nM; GI50 [3]: 165 nM; GI50 [4]: 32.4 nM; GI50 [5]: 25.4 nM; GI50 [6]: 516 nM; GI50 [7]: 12.9 nM; Activity (A2780 ADR): Active
3 | O=C(O)C(=O)CBr [BROMOPYRUVATE] | – | – | inhibition at 72 h, 50 µM [8]: ≥ 90%
4 | COC(=O)/C(C#N)=C/c1cn(CC(=O)Nc2ccccn2)c2ccccc12 | Non-Toxic | inactive | –
5 | COC(=O)/C(C#N)=C/c1cn(CC(=O)Nc2cccc(OC)c2)c2ccccc12 | Non-Toxic | inactive | –
6 | N#C/C(=C\c1ccc(O)cc1)C(=O)O [alpha-CYANO-4-HYDROXYCINNAMIC ACID] | Non-Toxic | – | –
7 | COC(=O)/C(C#N)=C/c1cn(CC(=O)Nc2ccccc2C)c2ccccc12 | Non-Toxic | inactive | –
8 | COC(=O)/C(C#N)=C/c1cn(CC(=O)Nc2ccc3ccccc3c2)c2ccccc12 | Non-Toxic | inactive | –
9 | COC(=O)/C(C#N)=C/c1cn(CC(=O)Nc2ccc(C)cc2)c2ccccc12 | Non-Toxic | inactive | –
10 | COc1cccc2c1C(=O)c1c(O)c3c(c(O)c1C2=O)C[C@@](O)(C(=O)CO)C[C@@H]3O[C@H]1C[C@H](N)[C@H](O)[C@H](C)O1 [DOXORUBICIN] | – | – | GI50 [9]: 802 nM
11 | COC(=O)/C(C#N)=C/c1cn(CC(=O)Nc2ccc(OC)cc2)c2ccccc12 | Non-Toxic | inactive | Activity (A549): inactive; GI50 [2]: 40 nM; GI50 [3]: 214 nM; GI50 [4]: 110 nM; GI50 [5]: 27.7 nM; GI50 [6]: 332 nM; GI50 [7]: 32.2 nM; Activity (A2780 ADR): Active
12 | COC(=O)/C(C#N)=C/c1cn(CC(=O)Nc2c(Cl)cccc2Cl)c2ccccc12 | Non-Toxic | inactive | –
13 | COC(=O)/C(C#N)=C/c1cn(CC(=O)Nc2ccc(Br)cc2)c2ccccc12 | Non-Toxic | inactive | –
14 | COC(=O)/C(C#N)=C/c1cn(CC(=O)Nc2ccccc2OC)c2ccccc12 | Non-Toxic | inactive | –
15 | COC(=O)/C(C#N)=C/c1cn(CC(=O)Nc2cccc3ccccc23)c2ccccc12 | Non-Toxic | inactive | –
16 | COC(=O)/C(C#N)=C/c1cn(CC(=O)Nc2ccc(Cl)cc2)c2ccccc12 | Non-Toxic | inactive | –
17 | COC(=O)/C(C#N)=C/c1cn(CC(=O)Nc2cccnc2)c2ccccc12 | Non-Toxic | inactive | –
18 | COC(=O)/C(C#N)=C/c1cn(CC(=O)Nc2ccccc2)c2ccccc12 | Non-Toxic | inactive | –
19 | COC(=O)/C(C#N)=C/c1cn(CC(=O)Nc2ccc(F)cc2)c2ccccc12 | Non-Toxic | inactive | –
